Source: paper PMC4529374 (Pharmaceutical research, 2015)
Values after ≈ are worked out from the molar mass of the structure shown.

How the values were obtained:
[1] = CSIC solubility in water and solubilizer solutions; type: physicochemical; conditions: water
How it was run: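 Excess CSIC was rotated at moderate speed in the solubilizer solutions at ambient temperature for 120 h. The mixture was filtered through a 0.2 µm membrane, and the filtrate was assayed by HPLC. HPLC conditions: Gemini C18 column, isocratic acetonitrile-0.075% (v/v) TFA (40:60) at 1.2 ml/min, UV detection at 302 nm, room temperature, total peak area against a linear least-squares calibration. LOQ was 0.5 µg/ml.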

[2] = EFdA/CSIC stability in the film polymer solution; type: physicochemical; conditions: 25°C/65% R.H. and 40°C/75% R.H., 4 weeks
How it was run: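 Drug-loaded aqueous PVA (7%, w/w) film-casting solution, about 0.5 ml per vial, was sealed against evaporation and light. EFdA: Zorbax C18, 0.4% phosphoric acid/methanol gradient, 0.8 ml/min, UV 260 nm. CSIC: Gemini C18, acetonitrile-0.075% TFA (40:60), 1.2 ml/min, UV 302 nm.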

[3] = In vitro cytotoxicity, MTT assay; type: cell-based; conditions: human, HEC-1A cells
How it was run: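 HEC-1A cells were grown in McCoy's 5A with 10% FBS and penicillin/streptomycin at 37°C, 5% CO2, then seeded at 1×10⁴ cells/well. After 24 h, free drug (5 ng/ml–50 µg/ml) or film at the equivalent dose, or placebo film, was added for 24 h. MTT (5 mg/ml stock) was added in fresh medium for 3 h at 37°C. Formazan was dissolved in DMSO and absorbance read at 595 nm.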

HIV-1 = conditions: read-out: EC50 of CSIC; cited from earlier work

Row | SMILES | solubility [1] [µg/mL] | loss of drug content in film polymer solution [2] | CC50 at 24 h [3] [µg/mL] | EC50 (HIV-1) [nM]
1 | NC(=O)c1[nH]c2ccc(Cl)cc2c1S(=O)(=O)c1ccccc1 [CSIC, 5-chloro-3-phenylsulfonylindole-2-carboxamide] | < 0.5 | No loss of drug content | 11.4 ± 2.8 (≈ 34.1 µM) | 1.2
2 | C#C[C@]1(CO)O[C@@H](n2cnc3c(N)nc(F)nc32)C[C@@H]1O [EFdA, 4’-ethynyl-2-fluoro-2’-deoxyadenosine] |  | No loss of drug content | > 50 | 
